# According to ChEMBL document CHEMBL3785055, “Arginine-linked neomycin B dimers: synthesis, rRNA binding, and resistance enzyme activity” (Medchemcomm, 2016):
# Active and inactive are the calls of the source. No cut-off for these calls is given here.
# Tests used:
# Bacillus cereus = experiment: Antibacterial activity against Bacillus cereus ATCC 11778 after 16 to 20 hrs by MTT assay; type: functional
# How it was run: (§1)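 Strains grown in LB 24 h at 37 °C, 250 rpm; overnight culture diluted 1:1000, grown 4 h, diluted 1:1000 again and added to microplates. Incubation 16–20 h at 37 °C; growth read visually and with MTT (1 mg/mL).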
# [1] = system: Staphylococcus epidermidis; experiment: Antibacterial activity against Staphylococcus epidermidis ATCC 12228 after 16 to 20 hrs by MTT assay; type: functional; how it was run: as §1
# Staphylococcus aureus [2] = experiment: Antibacterial activity against Staphylococcus aureus ATCC 25923 after 16 to 20 hrs by MTT assay; type: functional; how it was run: as §1
# [3] = Displacement of F-NEO from Escherichia coli rRNA A-site by fluorescence assay
# [4] = Displacement of F-NEO from human rRNA A-site by fluorescence assay
# [5] = Selectivity factor, ratio of IC50 for human rRNA A-site to IC50 for Escherichia coli rRNA A-site
# How it was run: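 Ratio from F-NEO displacement titrations, 0.002–2.0 μM compound against 0.1 μM F-NEO:A-site complex (485/535 nm). Measured IC50 stands in for the unmeasurable competition constants in Kd(human)/Kd(E. coli) = 5.75 × K(E. coli)/K(human). Buffer 10 mM HEPES, 50 mM NaCl, 0.4 mM EDTA, pH 7.0.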
# Escherichia coli = experiment: Activity at Escherichia coli AAC(3)-4 at 100 uM in presence of AcCoA by Ellmans method relative to NEO
# How it was run: (§2)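 Acetylation followed by Ellman's method at 412 nm, 2 mM DTNB, 100 μM compound, 25 °C, triplicate, rates normalized to NEO. AcCoA 500 μM for Eis, 150 μM for AAC(3)-IV; enzyme 0.5 μM for Eis, 0.125 μM for AAC(3)-IV; 50 mM buffer.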
# Staphylococcus aureus [6] = experiment: Activity at Staphylococcus aureus APH(2'')-1a at 100 uM in presence of […] by […] relative to NEO
# [7] = system: Mycobacterium tuberculosis; experiment: Activity at Mycobacterium tuberculosis AAC(2')-1c at 100 uM in presence of AcCoA by Ellmans method relative to NEO
# How it was run: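 N-acetylation by AAC(2')-Ic (0.125 μM enzyme) of 100 μM compound with 150 μM AcCoA and 2 mM DTNB in 100 mM buffer, 25 °C. Thiol release followed at 412 nm (ε = 14,150 M⁻¹cm⁻¹). Rates normalized to neomycin B, triplicate.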
# Staphylococcus aureus [8] = experiment: Activity at Staphylococcus aureus AAC(6')-1e/APH(2'')-1a in presence of AcCoA by Ellmans method relative to NEO
# [9] = Activity at APH(3')-1a (unknown origin) at 100 uM in presence of […] by […] relative to NEO
# [10] = Activity at Eis (unknown origin) at 100 uM in presence of AcCoA by Ellmans method relative to NEO; how it was run: as §2
Compound,MIC (Bacillus cereus) [µM],MIC [1] [µM],MIC (Staphylococcus aureus [2]) [µM],IC50 [3] [µM],IC50 [4] [µM],Ratio IC50 [5],Activity (Escherichia coli),Activity (Staphylococcus aureus [6]),Activity [7],Activity (Staphylococcus aureus [8]),Activity [9],Activity [10]
N=C(N)NCCC[C@@H](NC(=O)c1cc(-c2cn(C[C@@H]3O[C@H](O[C@@H]4[C@@H](O)[C@H](N)C[C@H](N)[C@H]4O[C@@H]4O[C@@H](CN)[C@H](O)[C@@H](O)[C@@H]4N)[C@@H](O)[C@H]3O[C@H]3O[C@@H](CN)[C@@H](O)[C@H](O)[C@H]3N)nn2)cc(-c2cn(C[C@H]3O[C@@H](O[C@@H]4[C@@H](O)[C@H](N)C[C@H](N)[C@H]4O[C@@H]4O[C@@H](CN)[C@H](O)[C@@H](O)[C@@H]4N)[C@H](O)[C@@H]3O[C@H]3O[C@@H](CN)[C@@H](O)[C@H](O)[C@H]3N)nn2)c1)C(N)=O (stereo in doubt),3,> 50,> 50,55,71,7.4,30%,inactive,inactive,inactive,inactive,inactive
N=C(N)NCCC[C@H](NC(=O)CCCCNC(=O)c1cc(-c2cn(C[C@@H]3O[C@H](O[C@H]4[C@H](O)[C@@H](N)C[C@@H](N)[C@@H]4O[C@H]4O[C@H](CN)[C@@H](O)[C@H](O)[C@H]4N)[C@@H](O)[C@H]3O[C@H]3O[C@@H](CN)[C@@H](O)[C@H](O)[C@H]3N)nn2)cc(-c2cn(C[C@H]3O[C@@H](O[C@@H]4[C@@H](O)[C@H](N)C[C@H](N)[C@H]4O[C@@H]4O[C@@H](CN)[C@H](O)[C@@H](O)[C@@H]4N)[C@H](O)[C@@H]3O[C@@H]3O[C@H](CN)[C@H](O)[C@@H](O)[C@@H]3N)nn2)c1)C(N)=O (stereo in doubt),3,> 50,> 50,52,70,7.4,Active,inactive,inactive,inactive,inactive,inactive
N=C(N)NCCC[C@@H](NC(=O)CCCNC(=O)c1cc(-c2cn(C[C@@H]3O[C@H](O[C@@H]4[C@@H](O)[C@H](N)C[C@H](N)[C@H]4O[C@@H]4O[C@@H](CN)[C@H](O)[C@@H](O)[C@@H]4N)[C@@H](O)[C@H]3O[C@@H]3O[C@H](CN)[C@H](O)[C@@H](O)[C@@H]3N)nn2)cc(-c2cn(C[C@H]3O[C@@H](O[C@@H]4[C@@H](O)[C@H](N)C[C@H](N)[C@H]4O[C@@H]4O[C@@H](CN)[C@H](O)[C@@H](O)[C@@H]4N)[C@H](O)[C@@H]3O[C@@H]3O[C@H](CN)[C@H](O)[C@@H](O)[C@@H]3N)nn2)c1)C(N)=O (stereo in doubt),1.6,> 50,> 50,56,52,5.3,Active,inactive,inactive,inactive,inactive,inactive
NC[C@@H]1O[C@@H](O[C@H]2[C@H](O[C@H]3O[C@@H](Cn4cc(-c5cc(C(=O)O)cc(-c6cn(C[C@H]7O[C@@H](O[C@@H]8[C@@H](O)[C@H](N)C[C@H](N)[C@H]8O[C@@H]8O[C@@H](CN)[C@H](O)[C@@H](O)[C@@H]8N)[C@H](O)[C@@H]7O[C@H]7O[C@@H](CN)[C@@H](O)[C@H](O)[C@H]7N)nn6)c5)nn4)[C@H](O[C@H]4O[C@@H](CN)[C@@H](O)[C@H](O)[C@H]4N)[C@@H]3O)[C@@H](O)[C@H](N)C[C@@H]2N)[C@@H](N)[C@H](O)[C@H]1O (stereo in doubt),3,13,13,51,50,5.6,Active,inactive,inactive,inactive,inactive,inactive
N=C(N)NCCC[C@H](NC(=O)CCCCCCNC(=O)c1cc(-c2cn(C[C@@H]3O[C@H](O[C@H]4[C@H](O)[C@@H](N)C[C@@H](N)[C@@H]4O[C@H]4O[C@H](CN)[C@@H](O)[C@H](O)[C@H]4N)[C@@H](O)[C@H]3O[C@H]3O[C@@H](CN)[C@@H](O)[C@H](O)[C@H]3N)nn2)cc(-c2cn(C[C@H]3O[C@@H](O[C@@H]4[C@@H](O)[C@H](N)C[C@H](N)[C@H]4O[C@@H]4O[C@@H](CN)[C@H](O)[C@@H](O)[C@@H]4N)[C@H](O)[C@@H]3O[C@@H]3O[C@H](CN)[C@H](O)[C@@H](O)[C@@H]3N)nn2)c1)C(N)=O (stereo in doubt),3,> 50,> 50,44,56,7.3,–,inactive,inactive,inactive,inactive,inactive
N=C(N)NCCC[C@H](NC(=O)CNC(=O)c1cc(-c2cn(C[C@H]3O[C@@H](O[C@@H]4[C@@H](O)[C@H](N)C[C@H](N)[C@H]4O[C@H]4O[C@H](CN)[C@@H](O)[C@H](O)[C@H]4N)[C@H](O)[C@@H]3O[C@H]3O[C@@H](CN)[C@@H](O)[C@H](O)[C@H]3N)nn2)cc(-c2cn(C[C@H]3O[C@@H](O[C@H]4[C@H](O)[C@@H](N)C[C@@H](N)[C@@H]4O[C@@H]4O[C@@H](CN)[C@H](O)[C@@H](O)[C@@H]4N)[C@H](O)[C@@H]3O[C@H]3O[C@@H](CN)[C@@H](O)[C@H](O)[C@H]3N)nn2)c1)C(N)=O (stereo in doubt),1.6,> 50,50,62,58,5.3,Active,inactive,inactive,inactive,inactive,inactive
N=C(N)NCCC[C@H](NC(=O)CCCCCCCCNC(=O)c1cc(-c2cn(C[C@@H]3O[C@H](O[C@H]4[C@H](O)[C@@H](N)C[C@@H](N)[C@@H]4O[C@H]4O[C@H](CN)[C@@H](O)[C@H](O)[C@H]4N)[C@@H](O)[C@H]3O[C@H]3O[C@@H](CN)[C@@H](O)[C@H](O)[C@H]3N)nn2)cc(-c2cn(C[C@H]3O[C@@H](O[C@@H]4[C@@H](O)[C@H](N)C[C@H](N)[C@H]4O[C@@H]4O[C@@H](CN)[C@H](O)[C@@H](O)[C@@H]4N)[C@H](O)[C@@H]3O[C@@H]3O[C@H](CN)[C@H](O)[C@@H](O)[C@@H]3N)nn2)c1)C(N)=O (stereo in doubt),3,50,> 50,60,62,5.9,–,inactive,inactive,inactive,inactive,inactive
NCC1O[C@H](O[C@H]2[C@@H](O)[C@H](O[C@H]3[C@H](O)[C@@H](N)C[C@@H](N)[C@@H]3O[C@H]3O[C@H](CN)[C@@H](O)[C@H](O)[C@H]3N)O[C@@H]2CO)[C@H](N)[C@@H](O)[C@@H]1O (some centres undefined),≤ 0.1,0.2,0.2,87,76,5,–,–,–,–,–,–
N=C(N)NCCC[C@H](NC(=O)CCCCCCCNC(=O)c1cc(-c2cn(C[C@@H]3O[C@H](O[C@H]4[C@H](O)[C@@H](N)C[C@@H](N)[C@@H]4O[C@H]4O[C@H](CN)[C@@H](O)[C@H](O)[C@H]4N)[C@@H](O)[C@H]3O[C@H]3O[C@@H](CN)[C@@H](O)[C@H](O)[C@H]3N)nn2)cc(-c2cn(C[C@H]3O[C@@H](O[C@@H]4[C@@H](O)[C@H](N)C[C@H](N)[C@H]4O[C@@H]4O[C@@H](CN)[C@H](O)[C@@H](O)[C@@H]4N)[C@H](O)[C@@H]3O[C@@H]3O[C@H](CN)[C@H](O)[C@@H](O)[C@@H]3N)nn2)c1)C(N)=O (stereo in doubt),3,25,> 50,48,43,5.2,–,inactive,inactive,inactive,inactive,inactive
